ChEMBL document CHEMBL3992497, “Synthesis, structure-activity relationships and biological evaluation of 7-phenyl-pyrroloquinolinone 3-amide derivatives as potent antimitotic agents” (Eur J Med Chem, 2017)
Active and inactive are the calls of the source. The rule behind the calls is not given here.

Legend:
MV4-11 = assay: Antiproliferative activity against human MV4-11 cells after 72 hrs by MTT assay; assay type: functional; details: MV4-11, 72 h
Outline: (§1)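 Compounds from 10 mM DMSO stocks. Cells seeded at 8 × 10^3 per well and held 18 h at 37 °C in humidified 5% CO2. Medium was then replaced with fresh medium holding graded compound concentrations, in triplicate, for 72 h at 37 °C. Viability was read by MTT. GI50 is the concentration giving 50% inhibition of proliferation. Mean ± SE of ≥3 independent dose-response experiments.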

A549 = assay: Antiproliferative activity against human A549 cells after 72 hrs by MTT assay; assay type: functional; details: A549, 72 h; outline: as §1
HL-60 = assay: Antiproliferative activity against human HL60 cells after 72 hrs by MTT assay; assay type: functional; details: HL-60, 72 h; outline: as §1
HT-29 = assay: Antiproliferative activity against human HT-29 cells after 72 hrs by MTT assay; assay type: functional; details: HT-29, 72 h; outline: as §1
THP-1 = assay: Antiproliferative activity against human THP1 cells after 72 hrs by MTT assay; assay type: functional; details: THP-1, 72 h; outline: as §1
CCRF-CEM = assay: Antiproliferative activity against human CCRF-CEM cells after 72 hrs by MTT assay; assay type: functional; outline: as §1
HeLa [1] = assay: Antiproliferative activity against human HeLa cells after 72 hrs by MTT assay; assay type: functional; outline: as §1
MCF7 = assay: Antiproliferative activity against human MCF7 cells after 72 hrs by MTT assay; assay type: functional; details: MCF7, 72 h; outline: as §1
SEM cells = assay: Antiproliferative activity against human SEM cells after 72 hrs by MTT assay; assay type: functional; outline: as §1
RS4-11 = assay: Antiproliferative activity against human RS4:11 cells after 72 hrs by MTT assay; assay type: functional; details: RS4-11, 72 h; outline: as §1
Jurkat [2] = assay: Antiproliferative activity against human Jurkat cells after 72 hrs by MTT assay; assay type: functional; outline: as §1
Jurkat [3] = assay: Cell cycle arrest in human Jurkat cells assessed as accumulation at G2/M phase at 100 nM after 24 hrs by propidium iodide staining based flow cytometry relative to control; assay type: functional
Outline: (§2)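 5 × 10^5 cells exposed to varying compound concentrations for 24 h. Cells collected, fixed in ice-cold 70% ethanol, and lysed in buffer with RNase A and 0.1% Triton X-100. PI-stained, then analysed by flow cytometry for phase distribution from DNA histograms. Mean of two independent experiments.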

[4] = Inhibition of bovine brain tubulin assembly preincubated for 20 mins followed by GTP addition by turbidometric method; design: species or system Bos taurus
Outline: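 Varying compound concentrations pre-incubated with 10 μM bovine brain tubulin in glutamate buffer at 30 °C, then chilled to 0 °C. GTP added to 0.4 mM final, mixture warmed to 30 °C, turbidity followed at 350 nm.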

PBL [5] = assay: Antiproliferative activity against human PBL after 72 hrs by MTT assay; assay type: cell-based
Outline: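 PBL from healthy donors separated on a Lymphoprep gradient, washed, and held overnight at 1.0 × 10^6 cells/mL in RPMI-1640 with 10% FBS. Non-adherent resting cells resuspended at 5 × 10^5 cells/mL without PHA. Graded compound concentrations for 72 h, then MTT. Mean ± SEM of three separate experiments.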

HeLa [6] = assay: Cell cycle arrest in human HeLa cells assessed as reduction in G1 phase at 50 to 100 nM after 24 hrs by propidium iodide staining based flow cytometry relative to control; assay type: functional; outline: as §2
Liver [7] = assay: Metabolic stability in human liver microsomes at 10 uM after 60 mins in presence of NADPH by fluorescence based HPLC analysis; assay type: ADME, microsome; details: 1 h
Outline: (§3)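 Compound at 10 μM final in 0.1 M KH2PO4 pH 7.4 with 1.0 mg/mL pooled mixed-gender human liver microsomes, without or with 1 mM NADPH; buffer-only controls. Started with microsomes after 3-min equilibration and run at 37 °C for 0–60 min. Stopped with ice-cold acetonitrile, centrifuged, supernatant run on C18 HPLC with fluorescence detection (ex 344/em 493 nm). % remaining from peak area versus 0 min. Mean ± SD, n = 3–4.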

HeLa [8] = assay: Cell cycle arrest in human HeLa cells assessed as accumulation at G2/M phase at 100 nM after 24 hrs by propidium iodide staining based flow cytometry relative to control; assay type: functional; outline: as §2
Jurkat [9] = assay: Induction of ROS generation in human Jurkat cells at 10 to 100 nM after 24 to 48 hrs by H2-DCFDA staining based flow cytometry; assay type: functional, cell-based
Outline: (§4)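 Cells exposed for 24 or 48 h at the indicated concentrations, then loaded with H2-DCFDA. ROS read as oxidised DCF fluorescence by flow cytometry. Mean ± SEM of three independent experiments.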

[10] = Selectivity index, ratio of IC50 for phytohematoaglutinin-stimulated human PBL to GI50 for human CCRF-CEM cells
Outline: (§5)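 Ratio of two 72 h MTT viability values. Healthy-donor PBL were isolated on a density gradient, rested overnight, then seeded as non-adherent cells at 5 × 10^5 cells/mL with 2.5 μg/mL PHA and exposed to graded compound concentrations. Leukemia cells were grown in RPMI-1640 with 10% FBS, seeded at 8 × 10^3 cells/well, pre-incubated 18 h at 37 °C, and dosed in triplicate.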

HeLa [11] = assay: Induction of ROS generation in human HeLa cells at 10 to 100 nM after 24 to 48 hrs by H2-DCFDA staining based flow cytometry; assay type: functional, cell-based; outline: as §4
Bos taurus = species: Bos taurus; assay: Inhibition of [3H]colchicine binding to bovine brain tubulin at 5 uM relative to control
Outline: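 Reaction mixtures held 1 μM tubulin, 5 μM [3H]colchicine and 5 μM test compound. Inhibition of bound radiolabel measured relative to control.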

Jurkat [12] = assay: Cell cycle arrest in human Jurkat cells assessed as accumulation at G2/M phase after 24 hrs by propidium iodide staining based flow cytometry; assay type: functional; outline: as §2
[13] = Selectivity index, ratio of IC50 for phytohematoaglutinin-stimulated human PBL to GI50 for human Jurkat cells; outline: as §5
[14] = Metabolic stability in human liver microsomes assessed as parent compound remaining at 10 uM after 60 mins by fluorescence based HPLC analysis; assay type: ADME, microsome; details: read-out: Stability; outline: as §3
PBL [15] = assay: Antiproliferative activity against phytohematoaglutinin-stimulated human PBL after 72 hrs by MTT assay; assay type: cell-based
Outline: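 Donor PBL isolated on a Lymphoprep gradient and rested overnight in RPMI-1640 with 10% FBS. Non-adherent cells resuspended at 5 × 10^5 cells/mL in growth medium with 2.5 μg/mL PHA. Graded compound concentrations added; viability by MTT at 72 h. Mean ± SEM of three separate experiments.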

HeLa [16] = assay: Cell cycle arrest in human HeLa cells assessed as accumulation at G2/M phase after 24 hrs by propidium iodide staining based flow cytometry; assay type: functional; outline: as §2
Liver [17] = assay: Drug metabolism in human liver microsomes assessed as 7-phenyl-3H-pyrrolo[3,2-f]quinolin-9(6H)-one formation at 10 uM after 60 mins by fluorescence based HPLC analysis; assay type: ADME, microsome; details: 1 h; outline: as §3
HeLa [18] = assay: Cell cycle arrest in human HeLa cells assessed as reduction in S phase at 50 to 100 nM after 24 hrs by propidium iodide staining based flow cytometry relative to control; assay type: functional; outline: as §2
Liver [19] = assay: Drug level in human liver microsomes treated with 3-Benzoyl-7-phenyl-6H-pyrrolo[3,2-f]quinolin-9-one at 10 uM after 60 mins by fluorescence based HPLC analysis; assay type: ADME, microsome; details: 1 h; outline: as §3
Jurkat [20] = assay: Cell cycle arrest in human Jurkat cells assessed as accumulation at G2/M phase at 50 to 100 nM after 24 hrs by propidium iodide staining based flow cytometry; assay type: functional; outline: as §2
HeLa [21] = assay: Cell cycle arrest in human HeLa cells assessed as accumulation at G2/M phase at 50 to 100 nM after 24 hrs by propidium iodide staining based flow cytometry; assay type: functional; outline: as §2

| GI50 (MV4-11) | GI50 (A549) | GI50 (HL-60) | GI50 (HT-29) | GI50 (THP-1) | GI50 (CCRF-CEM) | GI50 (HeLa [1]) | GI50 (MCF7) | GI50 (RS4-11) | GI50 (Jurkat [2]) | IC50 [4] | inhibition (Bos taurus) | SMILES | GI50 (SEM cells) | further results |
| --- | --- | --- | --- | --- | --- | --- | --- | --- | --- | --- | --- | --- | --- | --- |
| 1.54 µM | 0.918 µM | 2.64 µM | 1.59 µM | 2.17 µM | 1.04 µM | 0.331 µM | 1.11 µM | 0.256 µM | 1.34 µM | – | – | O=C(c1ccccc1)N1CCc2c1ccc1[nH]c(-c3ccccc3)cc(=O)c21 | 0.918 µM | – |
| 0.002 µM | 0.01 µM | 0.002 µM | 0.0001 µM | 0.005 µM | 0.012 µM | 0.0002 µM | 0.0002 µM | 0.0003 µM | 0.016 µM | 0.89 µM | 70% | O=C(c1ccccc1)n1ccc2c3c(=O)cc(-c4ccccc4)[nH]c3ccc21 | 0.0009 µM | Activity (Jurkat [3]): >50%; IC50 (PBL [5]): 28 µM; Activity (HeLa [6]): Active; Stability (Liver [7]): Stable; Activity (HeLa [8]): >50%; Activity (Jurkat [9]): Active; Selectivity Index [10]: 1000 - 2000; Activity (HeLa [11]): Active; Activity (Jurkat [12]): Dose-dependent effect; Selectivity Index [13]: 1000 - 2000; remaining at 1 h, 10 µM [14]: > 60%; IC50 (PBL [15]): 15.2 µM; Activity (HeLa [16]): Dose-dependent effect; Drug metabolism (Liver [17]): Metabolite_Detected; Activity (HeLa [18]): Active |
| 0.019 µM | 0.009 µM | 0.002 µM | 0.001 µM | 0.074 µM | 0.017 µM | 0.0016 µM | 0.005 µM | 0.0001 µM | 0.0003 µM | – | – | O=C(C1CC1)n1ccc2c3c(=O)cc(-c4ccccc4)[nH]c3ccc21 | 0.0004 µM | – |
| > 10 µM | > 10 µM | > 10 µM | > 10 µM | > 10 µM | > 10 µM | 7.64 µM | > 10 µM | > 10 µM | > 10 µM | – | – | CS(=O)(=O)N1CCc2cc3[nH]c(-c4ccccc4)cc(=O)c3cc21 | > 10 µM | – |
| – | – | – | – | – | – | – | – | – | – | – | – | O=c1cc(-c2ccccc2)[nH]c2ccc3[nH]ccc3c12 | – | Drug metabolism (Liver [19]): Metabolite_Detected |
| 1.98 µM | 3.56 µM | 3.74 µM | 5.44 µM | 2.32 µM | 0.818 µM | 1.45 µM | 6.32 µM | 0.132 µM | 2.32 µM | – | – | O=C(c1ccccc1)N1CCc2cc3[nH]c(-c4ccccc4)cc(=O)c3cc21 | 1.66 µM | – |
| 0.352 µM | 0.451 µM | 0.291 µM | 0.623 µM | 0.071 µM | 0.235 µM | 0.563 µM | 0.521 µM | 0.035 µM | 0.372 µM | – | – | CS(=O)(=O)N1CCc2c1ccc1[nH]c(-c3ccccc3)cc(=O)c21 | 0.271 µM | – |
| 0.086 µM | 0.063 µM | 0.039 µM | 0.023 µM | 0.042 µM | 0.032 µM | 0.022 µM | 0.005 µM | 0.147 µM | 0.081 µM | 2.4 µM | 29% | O=c1cc(-c2ccccc2)[nH]c2ccc3c(ccn3S(=O)(=O)c3ccc(C(F)(F)F)cc3)c12 | 0.033 µM | – |
| 0.085 µM | 0.171 µM | 0.155 µM | 0.255 µM | 0.066 µM | 0.092 µM | 0.212 µM | 0.096 µM | 0.027 µM | 0.145 µM | 2.2 µM | 18% | O=C(NC1CC1)n1ccc2c3c(=O)cc(-c4ccccc4)[nH]c3ccc21 | 0.011 µM | – |
| 0.356 µM | 0.541 µM | 1.62 µM | 0.255 µM | 0.846 µM | 0.435 µM | 0.373 µM | 0.475 µM | 0.211 µM | 0.256 µM | – | – | O=c1cc(-c2ccccc2)[nH]c2ccc3c(c12)CCN3S(=O)(=O)c1ccc(C(F)(F)F)cc1 | 0.336 µM | – |
| 0.065 µM | 0.052 µM | 0.335 µM | 0.005 µM | 0.222 µM | 0.032 µM | 0.026 µM | 0.195 µM | 0.048 µM | 0.055 µM | 1.1 µM | 37% | Cc1ccc(S(=O)(=O)n2ccc3c4c(=O)cc(-c5ccccc5)[nH]c4ccc32)cc1 | 0.033 µM | – |
| 0.049 µM | 0.003 µM | 0.215 µM | 0.007 µM | 0.092 µM | 0.042 µM | 0.036 µM | 0.152 µM | 0.018 µM | 0.034 µM | 1.2 µM | 42% | CS(=O)(=O)n1ccc2c3c(=O)cc(-c4ccccc4)[nH]c3ccc21 | 0.023 µM | IC50 (PBL [5]): > 100 µM; Activity (Jurkat [9]): Active; Activity (HeLa [11]): Active; Activity (Jurkat [20]): Active; Activity (HeLa [21]): Active; IC50 (PBL [15]): > 100 µM |
